# What was measured:
# [1] = target: T1, human GluK1 (Homo sapiens, UniProt P39086); type: cell-based; settings: from KB values
# [2] = target: human GluK2 (Homo sapiens, UniProt Q13002); type: cell-based; settings: tested at a concentration of 100 μM
# Outline: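 HEK293 cells stably expressing homomeric human GluK2(Q), passaged no more than 20 times. Ca2+ influx read by fluorescence plate reader with concanavalin A present. Test compound is added over a range of concentrations, then L-glutamate plus antagonist (final glutamate 10 μM). Curves are fitted with slope fixed at 1 and top/bottom fixed at 100%/0% inhibition. KB is derived from IC50 by Cheng-Prusoff.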
# [3] = target: GluN1a/GluN2A NMDAR (Rattus norvegicus, UniProt P35439+Q00959); type: cell-based
# Chain of GluN1a/GluN2A NMDAR (Rattus norvegicus, UniProt P35439+Q00959) (Q00959 23-1464, other chains not shown): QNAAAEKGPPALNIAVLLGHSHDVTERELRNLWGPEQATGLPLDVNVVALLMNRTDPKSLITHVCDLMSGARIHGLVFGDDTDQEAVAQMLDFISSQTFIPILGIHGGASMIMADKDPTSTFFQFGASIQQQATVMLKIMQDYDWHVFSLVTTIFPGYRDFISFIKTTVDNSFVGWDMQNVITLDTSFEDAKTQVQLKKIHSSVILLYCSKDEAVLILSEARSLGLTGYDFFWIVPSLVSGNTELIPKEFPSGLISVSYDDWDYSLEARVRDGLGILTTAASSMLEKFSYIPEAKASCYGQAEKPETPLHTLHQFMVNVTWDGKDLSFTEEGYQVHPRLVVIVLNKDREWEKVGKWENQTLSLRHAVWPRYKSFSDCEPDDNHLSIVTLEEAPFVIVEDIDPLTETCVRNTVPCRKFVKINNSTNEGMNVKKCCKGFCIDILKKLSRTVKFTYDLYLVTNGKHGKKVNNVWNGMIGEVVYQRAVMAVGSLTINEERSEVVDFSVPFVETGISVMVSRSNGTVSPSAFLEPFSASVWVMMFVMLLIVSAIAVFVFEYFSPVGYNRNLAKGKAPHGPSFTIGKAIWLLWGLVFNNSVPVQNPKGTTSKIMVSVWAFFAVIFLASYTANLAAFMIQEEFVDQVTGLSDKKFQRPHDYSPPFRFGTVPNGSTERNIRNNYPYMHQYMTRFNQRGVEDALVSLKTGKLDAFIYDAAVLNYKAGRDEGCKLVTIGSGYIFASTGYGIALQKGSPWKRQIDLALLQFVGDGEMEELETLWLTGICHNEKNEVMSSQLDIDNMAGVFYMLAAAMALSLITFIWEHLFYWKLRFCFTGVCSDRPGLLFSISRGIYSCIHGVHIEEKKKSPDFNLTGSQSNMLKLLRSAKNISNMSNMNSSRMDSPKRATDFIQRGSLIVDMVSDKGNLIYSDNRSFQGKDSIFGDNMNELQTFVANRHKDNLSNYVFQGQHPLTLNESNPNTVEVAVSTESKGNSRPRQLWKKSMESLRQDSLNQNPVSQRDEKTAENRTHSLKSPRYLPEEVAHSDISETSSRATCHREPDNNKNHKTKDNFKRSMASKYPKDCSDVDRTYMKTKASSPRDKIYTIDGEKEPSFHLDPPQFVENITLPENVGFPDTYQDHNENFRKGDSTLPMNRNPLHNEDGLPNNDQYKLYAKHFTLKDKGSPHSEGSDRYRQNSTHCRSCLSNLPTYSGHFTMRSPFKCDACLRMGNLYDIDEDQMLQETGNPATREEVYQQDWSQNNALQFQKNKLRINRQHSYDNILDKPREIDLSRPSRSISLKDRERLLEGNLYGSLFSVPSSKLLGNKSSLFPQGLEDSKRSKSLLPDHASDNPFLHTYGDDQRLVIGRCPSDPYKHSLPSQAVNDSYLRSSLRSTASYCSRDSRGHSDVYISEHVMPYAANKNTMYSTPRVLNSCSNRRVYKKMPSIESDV
# [4] = target: GluN1a/GluN2A NMDAR (Rattus norvegicus, UniProt Q00959); type: cell-based; settings: at a concentration of 100 μM
# [5] = target: GluN1a/GluN2B NMDAR (Rattus norvegicus, UniProt P35439+Q00960); type: cell-based
# [6] = target: GluN1a/GluN2B NMDAR (Rattus norvegicus, UniProt Q00960); type: cell-based; settings: at a concentration of 100 μM
# [7] = Solubility observations; type: physicochemical; settings: for water solubility: at higher concentrations
# [8] = target: T1, human GluK1; test: Electrophysiological assay; type: cell-based; settings: electrophysiological assays
# Outline: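 Whole-cell patch clamp at −70 mV on HEK293 cells stably expressing homomeric human GluK1 or GluK3. Cells are bathed in HBS pH 7.4 at 20°C and lifted into a piezo-driven theta tube. 30 mM glutamate is applied for 100 ms every 20 s. Antagonist is added to both barrels for about 2 min, giving 5 concentrations per cell, each averaged over 6 sweeps. IC50 values are reported with 95% confidence intervals.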
# [9] = test system: native AMPARs; type: cell-based, rat; settings: 100 μM, n=4
# Outline: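 Field EPSPs in transverse rat hippocampal slices (400 μm), perfused at 29°C. Mossy fibers stimulated via the dentate granule cell layer every 60 s. Responses averaged every 2 min and measured as 20–80% slope. Test compound at 100 μM perfused for 30 min. Results expressed as % of control slope, mean ± s.e.m., n=4, compared by Student's t test.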
# [10] = target: wildtype (WT) GluK3 (Homo sapiens, UniProt Q13003); test: [3H]kainate competition binding to wildtype GluK3 membranes; settings: 18i 100 μM, 300 μM, 1 mM; 20 nM [3H]kainate
# Outline: (§1)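 Filtration binding on human GluK3a membranes. Wildtype comes from stably transfected HEK293 (hygromycin); the A660S mutant is transiently PEI-transfected for 48 h. Membranes are prepared by hypotonic sonication and washed in 50 mM Tris-citrate pH 7.4. Assay uses 20 nM [3H]kainate, with 1 mM kainate defining non-specific binding. Test compound at 100 μM, 300 μM and 1 mM; three experiments in triplicate.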
# [11] = target: GluK3 A660S mutant receptor (Homo sapiens, UniProt Q13003, A691S); test: [3H]kainate competition binding to GluK3 A660S mutant membranes; settings: 18i 100 μM, 300 μM, 1 mM; 20 nM [3H]kainate; compared with wild type
# Outline: as §1
# [12] = test system: male Wistar rats with partial saphenous nerve ligation injury (PSNI); test: Nociceptive behaviour in rats, partial saphenous nerve ligation injury; type: in vivo, rat
# Outline: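 Male Wistar rats (~250 g) habituated to testing, tested before saphenous nerve injury. Test compound or vehicle given i.p. (n=5/group), testing starts 15 min later. Von Frey hairs applied to the plantar hindpaw (≤5 s, five times per paw, both paws); thresholds taken from stimulus-response curves. Radiant-heat withdrawal latency is the mean of three stimulations per paw.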
# [13] = target: GluN1a/GluN2C NMDAR (Rattus norvegicus, UniProt P35439+Q00961); type: cell-based
# [14] = target: GluN1a/GluN2D NMDAR (Rattus norvegicus, UniProt Q62645); type: cell-based
# Chain of GluN1a/GluN2D NMDAR (Rattus norvegicus, UniProt Q62645) (Q62645 28-1323, other chains not shown): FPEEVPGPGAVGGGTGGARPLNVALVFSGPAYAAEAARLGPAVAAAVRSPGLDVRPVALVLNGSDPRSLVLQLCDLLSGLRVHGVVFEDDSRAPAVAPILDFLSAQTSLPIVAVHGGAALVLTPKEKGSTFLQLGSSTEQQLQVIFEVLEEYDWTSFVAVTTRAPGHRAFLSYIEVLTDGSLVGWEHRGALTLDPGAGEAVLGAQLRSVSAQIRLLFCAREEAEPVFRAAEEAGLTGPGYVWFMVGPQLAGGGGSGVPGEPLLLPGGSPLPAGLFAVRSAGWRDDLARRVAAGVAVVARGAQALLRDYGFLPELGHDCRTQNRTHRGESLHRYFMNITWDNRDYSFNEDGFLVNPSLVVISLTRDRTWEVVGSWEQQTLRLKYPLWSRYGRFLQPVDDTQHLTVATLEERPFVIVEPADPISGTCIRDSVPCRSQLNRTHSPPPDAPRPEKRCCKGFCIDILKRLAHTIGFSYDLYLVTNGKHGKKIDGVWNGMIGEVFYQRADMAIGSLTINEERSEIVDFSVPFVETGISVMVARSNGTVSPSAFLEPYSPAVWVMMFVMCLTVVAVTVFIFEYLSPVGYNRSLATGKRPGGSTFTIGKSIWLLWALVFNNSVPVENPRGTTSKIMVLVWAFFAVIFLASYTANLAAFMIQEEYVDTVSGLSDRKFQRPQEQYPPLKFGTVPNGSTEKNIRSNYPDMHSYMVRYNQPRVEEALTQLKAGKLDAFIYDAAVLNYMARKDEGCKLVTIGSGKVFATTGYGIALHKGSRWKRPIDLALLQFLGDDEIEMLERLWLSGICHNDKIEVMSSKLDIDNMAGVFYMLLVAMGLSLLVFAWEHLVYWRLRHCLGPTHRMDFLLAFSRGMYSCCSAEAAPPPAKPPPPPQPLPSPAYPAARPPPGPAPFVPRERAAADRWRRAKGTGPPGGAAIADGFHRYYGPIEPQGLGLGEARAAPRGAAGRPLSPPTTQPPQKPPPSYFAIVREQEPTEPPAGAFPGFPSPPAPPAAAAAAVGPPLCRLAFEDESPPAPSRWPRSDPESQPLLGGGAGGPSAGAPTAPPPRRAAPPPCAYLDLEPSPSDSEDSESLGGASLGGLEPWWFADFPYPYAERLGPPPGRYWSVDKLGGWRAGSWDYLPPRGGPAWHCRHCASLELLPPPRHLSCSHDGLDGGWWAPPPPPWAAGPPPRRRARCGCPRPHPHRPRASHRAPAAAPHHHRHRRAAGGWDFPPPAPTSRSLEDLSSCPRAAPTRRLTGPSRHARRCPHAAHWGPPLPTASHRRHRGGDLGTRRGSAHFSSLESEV
# [15] = test system: AMPARs; settings: competition binding assays; ref [5c]; cited from earlier work
# [16] = target: GluN1a/GluN2D NMDAR (Rattus norvegicus, UniProt P35439+Q62645); type: cell-based
# Chain of GluN1a/GluN2D NMDAR (Rattus norvegicus, UniProt P35439+Q62645) (Q62645 28-1323, other chains not shown): as above
# Chain of human GluK2 (Q13002 32-908): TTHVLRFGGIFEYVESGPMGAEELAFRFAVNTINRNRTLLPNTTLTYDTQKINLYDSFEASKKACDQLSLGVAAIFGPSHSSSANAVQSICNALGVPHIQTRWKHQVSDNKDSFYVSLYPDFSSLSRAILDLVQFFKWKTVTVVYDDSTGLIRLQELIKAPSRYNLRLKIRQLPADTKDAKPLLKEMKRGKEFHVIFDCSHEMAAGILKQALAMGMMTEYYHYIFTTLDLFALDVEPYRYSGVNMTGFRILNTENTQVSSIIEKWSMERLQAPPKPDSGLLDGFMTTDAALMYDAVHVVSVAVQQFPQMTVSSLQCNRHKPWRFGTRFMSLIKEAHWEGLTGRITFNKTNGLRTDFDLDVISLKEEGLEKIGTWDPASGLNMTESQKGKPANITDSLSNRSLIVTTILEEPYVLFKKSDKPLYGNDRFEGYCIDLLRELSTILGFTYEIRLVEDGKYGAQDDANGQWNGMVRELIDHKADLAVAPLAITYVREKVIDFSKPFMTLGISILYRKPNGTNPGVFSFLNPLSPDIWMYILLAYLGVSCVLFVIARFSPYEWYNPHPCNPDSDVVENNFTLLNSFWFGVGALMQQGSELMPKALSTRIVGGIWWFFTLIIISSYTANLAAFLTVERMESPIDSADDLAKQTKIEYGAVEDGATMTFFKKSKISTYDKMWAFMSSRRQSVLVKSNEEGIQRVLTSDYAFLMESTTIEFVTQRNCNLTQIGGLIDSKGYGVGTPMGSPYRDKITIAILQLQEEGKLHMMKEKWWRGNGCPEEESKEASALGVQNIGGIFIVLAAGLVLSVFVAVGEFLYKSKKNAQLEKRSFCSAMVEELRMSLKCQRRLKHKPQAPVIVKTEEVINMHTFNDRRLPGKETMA
# T1 sequence (P39086 31-905 isoform P39086-2 limits assumed): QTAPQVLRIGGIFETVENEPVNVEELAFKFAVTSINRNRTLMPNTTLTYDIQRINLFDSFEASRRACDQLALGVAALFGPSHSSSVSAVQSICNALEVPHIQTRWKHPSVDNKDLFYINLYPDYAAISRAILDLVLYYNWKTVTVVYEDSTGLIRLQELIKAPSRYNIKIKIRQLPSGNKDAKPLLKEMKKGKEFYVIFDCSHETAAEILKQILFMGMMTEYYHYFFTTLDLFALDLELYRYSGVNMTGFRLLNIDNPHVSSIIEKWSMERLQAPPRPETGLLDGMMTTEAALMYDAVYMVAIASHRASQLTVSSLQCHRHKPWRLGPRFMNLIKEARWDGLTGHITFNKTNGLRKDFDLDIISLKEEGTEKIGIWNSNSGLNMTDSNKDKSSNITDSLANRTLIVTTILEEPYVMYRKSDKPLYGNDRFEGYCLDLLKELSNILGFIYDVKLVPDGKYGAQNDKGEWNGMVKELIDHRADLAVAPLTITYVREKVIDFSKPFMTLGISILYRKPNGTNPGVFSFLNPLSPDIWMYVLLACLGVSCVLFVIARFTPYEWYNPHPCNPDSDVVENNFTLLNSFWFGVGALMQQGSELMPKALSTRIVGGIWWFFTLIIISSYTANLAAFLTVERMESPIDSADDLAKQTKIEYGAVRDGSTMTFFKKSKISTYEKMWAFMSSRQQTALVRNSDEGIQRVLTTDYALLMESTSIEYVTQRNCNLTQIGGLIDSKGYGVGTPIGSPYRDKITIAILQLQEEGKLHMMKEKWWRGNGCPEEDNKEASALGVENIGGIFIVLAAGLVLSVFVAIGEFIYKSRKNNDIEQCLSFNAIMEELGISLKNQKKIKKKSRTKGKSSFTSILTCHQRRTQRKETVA
structure (smiles),measurement,setting,value
O=C(O)[C@@H]1NCCN(C(=O)c2ccc3c(ccc4ccccc43)c2)[C@H]1C(=O)O [Compound 34d],fold lower affinity for GluK1 compared to (±)-4,[1],8 fold
O=C(O)[C@H]1NCCN(C(=O)c2ccc3c(ccc4cc(Br)ccc43)c2)[C@H]1C(=O)O [Compound 34e],GluK2 antagonist activity,[2],no GluK2 antagonist activity
"O=C(O)[C@H]1NCCN(C(=O)c2ccc3cc(-c4ccccc4)ccc3c2)[C@H]1C(=O)O (relative stereo) [Compound 18d, (2R*,3S*)-1-(6-Phenylnaphthalene-2-carbonyl)piperazine-2,3-dicarboxylic acid]",IC50,[3],> 100 µM
same,antagonism of GluN2A,[4],30–37%
same,IC50,[5],> 100 µM
same,antagonism of GluN2B,[6],30–37%
same,GluK2 antagonist activity,[2],no GluK2 antagonist activity
same,solubility in electrophysiological recording buffer,"[7]; 300 μM, room temperature, visible light scattering",insoluble at high concentrations
same,water solubility,[7],poor water solubility
O=C(O)[C@H]1NCCN(C(=O)c2ccc3c(c2)CCc2ccccc2-3)[C@H]1C(=O)O [Compound 34g],GluK2 antagonist activity,[2],no GluK2 antagonist activity
"O=C(O)[C@H]1NCCN(C(=O)c2ccc3cc(I)c4ccccc4c3c2)[C@H]1C(=O)O (relative stereo) [Compound 18i, (2R*,3S*)-1-(9-Iodophenanthrene-3-carbonyl)piperazine-2,3-dicarboxylic acid]",fold higher affinity for GluK1 compared to 18c,[1],1.7 fold
same,fold lower IC50 for GluK1 versus GluK3,[8],> 100 fold
same,"AMPAR mediated fEPSP response in the presence of compound, % of slope","[9]; 30 min perfusion, control 100 ± 2%, mean ± s.e.m.",99 ± 2%
same,antagonist activity on AMPAR mediated EPSPs in CA3 region of the hippocampus,[9],no antagonist activity
same,inhibition of [3H]kainate binding to wild type GluK3,[10],low binding affinity
same,inhibition of [3H]kainate binding to A660S point mutant of GluK3,[11],more potently inhibited
same,thermal withdrawal latency to radiant heat,"[12]; 30 mg/kg i.p., acute, day 7 after PSNI, n=5 per group",increased thermal withdrawal latency in these animals above baseline values
same,mechanical withdrawal threshold (mechanical allodynia),"[12]; 30 mg/kg i.p., acute, day 7 after PSNI, versus vehicle, n=5 per group",completely reversed the drop in mechanical withdrawal threshold
same,antinociceptive effects in normal animals,[12]; normal animals before nerve injury (not shown),exerted antinociceptive effects
O=C(O)C1NCCN(C(=O)c2ccc3c(ccc4ccccc43)c2)C1C(=O)O (stereo not drawn) [(±)-4],GluK2 antagonist activity,[2],no GluK2 antagonist activity
"O=C(O)[C@H]1NCCN(C(=O)c2ccc3cc(I)ccc3c2)[C@H]1C(=O)O (relative stereo) [Compound 18c, (2R*,3S*)-1-(6-Iodonaphthalene-2-carbonyl)piperazine-2,3-dicarboxylic acid]",GluK2 antagonist activity,[2],no GluK2 antagonist activity
O=C(O)c1ccc(-c2ccc(C(=O)N3CCN[C@H](C(=O)O)[C@@H]3C(=O)O)cc2)cc1 [Compound 20],IC50,[5],> 100 µM
same,IC50,[13],> 100 µM
same,fold lower affinity for GluK1 compared to 34b,[1],5 fold
same,water solubility,[7],poor water solubility
"O=C(O)C1NCCN(C(=O)c2ccc3c(ccc4ccccc43)c2)C1C(=O)O (single isomer, unassigned; (+)) [(+)-4, (+)-1-(Phenanthrene-2-carbonyl)piperazine-2,3-dicarboxylic acid]",fold lower affinity for GluN2D than the (−)-4 isomer,[14],50 fold
O=C(O)[C@H]1NCCN(C(=O)c2ccc(/N=N/c3ccccc3)cc2)[C@H]1C(=O)O [Compound 18l],GluK2 antagonist activity,[2],no GluK2 antagonist activity
same,inhibition of [3H]AMPA binding,[15],only very weak inhibitors
O=C(O)[C@H]1NCCN(C(=O)c2ccc(C#Cc3ccccc3)cc2)[C@H]1C(=O)O [Compound 18k],GluK2 antagonist activity,[2],no GluK2 antagonist activity
same,inhibition of [3H]AMPA binding,[15],only very weak inhibitors
"O=C(O)[C@H]1NCCN(C(=O)c2ccc3cc(Br)c4ccccc4c3c2)[C@H]1C(=O)O (relative stereo) [Compound 18h, (2R*,3S*)-1-(9-Bromophenanthrene-3-carbonyl)piperazine-2,3-dicarboxylic acid]",inhibition of [3H]AMPA binding,[15],only very weak inhibitors
O=C(O)c1ccc2cc(C(=O)N3CCN[C@H](C(=O)O)[C@@H]3C(=O)O)ccc2c1 [Compound 19],IC50,[3],> 100 µM
same,IC50,[5],> 100 µM
same,IC50,[13],> 100 µM
same,IC50,[16],> 100 µM
O=C(O)[C@H]1NCCN(Cc2ccc3c(ccc4ccccc43)c2)[C@H]1C(=O)O [Compound 34f],fold lower affinity for GluK1 compared to (±)-4,[1],5 fold
O=C(O)[C@H]1NCCN(C(=O)c2ccc(-c3ccccc3)cc2)[C@H]1C(=O)O [Compound 34b],GluK2 antagonist activity,[2],no GluK2 antagonist activity
O=C(O)[C@H]1NCCN(C(=O)c2ccc3ccc4ccccc4c3c2)[C@H]1C(=O)O [Compound 5],selectivity for GluN2D versus GluK1,[14]; GluN2D Ki versus GluK1 KB,around 10 fold
same,GluK2 antagonist activity,[2],no GluK2 antagonist activity
same,inhibition of [3H]AMPA binding,[15],only very weak inhibitors
O=C(O)[C@H]1NCCN(C(=O)c2ccc(CCc3ccccc3)cc2)[C@H]1C(=O)O [Compound 21],IC50,[3],> 100 µM
same,IC50,[5],> 100 µM
same,IC50,[13],> 100 µM
same,IC50,[16],> 100 µM
same,antagonism of GluN2D,[14]; at a concentration of 100 μM,~ 10%
same,fold lower affinity for GluK1 compared to 34b,[1],approximately 2 fold
same,fold lower affinity for GluK1 compared to (±)-4,[1],9 fold
"O=C(O)[C@@H]1[C@H](C(=O)O)NCCN1C(=O)c1ccc2c(ccc3ccccc32)c1 [(−)-4, (−)-1-(Phenanthrene-2-carbonyl)piperazine-2,3-dicarboxylic acid]",fold higher affinity for GluK1 than the (+)-4 enantiomer,[1],27 fold
same,GluK2 antagonist activity,[2],no GluK2 antagonist activity

# Source: paper PMC3269097 (Journal of Medicinal Chemistry, 2011)
